# Compound activity: PubChem, several laboratories
# The list is not random: actives were taken first. Their share in the collection is about 2.4%.
# Neddylation inh: inhibitors of human cullin neddylation; P61081+Q13564; TR-FRET cullin neddylation, biochemical; inhibition, % at 25 µM; 360,000 tested, 0.58% active; AID 651699; in the data active = inhibition above about 36%
# Tb MetRS inh: Trypanosoma brucei MetRS inhibition | inhibition, % at 11.9 µM | AID 624268 | 360,000 tested, 0.4% active | purified T. brucei MetRS, ATP depletion, Kinase-Glo luminescence;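 active = inhibition above a per-plate cutoff of the control wells' mean inhibition plus 3 SD, cut at about 5.5% in these data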;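 note: 0% = DMSO wells median and 100% = median of wells with control inhibitor compound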
#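 Dosing: 11.9 µM compound single dose, 0.9% DMSO; Assay system: purified T. brucei MetRS enzyme; Measured by: Kinase-Glo luciferase luminescence reporting remaining unconsumed ATP; Schedule: 15 min plus 2 h at 25 °C.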
# Rpn11 block: Rpn11 (human) deubiquitinase inhibition. O00487. human 26S proteasome, Ub4-pepOG fluorescence polarization; 20S core pre-blocked with epoxomicin. inhibition, % at 20 µM. 360,000 tested, 0.59% active. AID 588493;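 active = inhibition at 20 µM, scaled to each plate's controls, above about 33%, limit read from the data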
# CSN inh: inhibitors of human CSN-mediated cullin deneddylation. Purified CSN, SCF-Nedd8-OG deneddylation, fluorescence polarization. inhibition, % at 12.5 µM. 360,000 tested, 0.38% active;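 active = pattern-corrected inhibition above about 35%, with an unprinted fluorescence ratio check between 0.5 and 1.5, limit read from the data, passing the limit was not always enough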;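 note: 0% = enzyme with substrate and 100% = substrate without enzyme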
# Target sequence (Q92905 whole entry, looked up, one chain of several): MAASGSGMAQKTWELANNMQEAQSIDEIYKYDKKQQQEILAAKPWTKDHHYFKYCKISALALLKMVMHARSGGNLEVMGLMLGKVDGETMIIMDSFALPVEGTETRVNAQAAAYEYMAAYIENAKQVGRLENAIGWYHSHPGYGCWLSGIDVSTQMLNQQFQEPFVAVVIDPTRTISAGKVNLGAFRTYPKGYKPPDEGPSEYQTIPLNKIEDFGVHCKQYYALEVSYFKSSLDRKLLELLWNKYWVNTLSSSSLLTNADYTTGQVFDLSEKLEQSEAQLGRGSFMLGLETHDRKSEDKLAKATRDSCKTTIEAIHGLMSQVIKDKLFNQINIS
#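 Test system: purified human Csn5 enzyme expressed in HEK293T cells. Amount: 0.24 nM enzyme. Reagent: SCFSkp2-Nedd8OG substrate at 10 nM final. Schedule: 90 min incubation of compound, enzyme and substrate at room temperature. Detection: fluorescence polarization. Read-out: % inhibition of substrate cleavage by Csn5.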
# HNF4A DNA FP: change in binding of human HNF4 alpha to DNA. activity change, % at 10 µM. 360,000 tested, 0.3% active. HNF4a-FITC DNA binding, fluorescence polarization, 1 h. AID 1224865. P41235; in the data active = activity change above about 30%, passing the limit was not always enough
# PREPL inh: inhibits the human prolyl oligopeptidase-like enzyme; Q4J6C6; recombinant PREPL, fluorescence polarization activity-based probe; inhibition, % at 5.96 µM; 320,000 tested, 0.68% active; AID 2751; in the data active = inhibition above about 43%;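 note: 0% = enzyme with DMSO and 100% = wells lacking enzyme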
# Neddyl conf: cullin neddylation inhibition, confirmation | shares compounds with Neddylation inh | TR-FRET cullin neddylation biochemical assay | calls only at 25 µM | 1,800 tested, 13% active | AID 652217; in the data active = inhibition above about 40%;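 note: neddylation substrate is the cullin 1 ring ligase complex with SKP2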
# An asterisk follows results filed as active; i = inactive; nt = no result shown; + = active, no number.
SMILES,Neddylation inh,Tb MetRS inh,Rpn11 block,CSN inh,HNF4A DNA FP,PREPL inh,Neddyl conf
CN(CC(=O)Nc1cccc(S(=O)(=O)N2CCCC2)c1)CC(=O)Nc1ccc(Cl)c(C(F)(F)F)c1,4,0,2,1,-1,21,nt
COc1cccc(Oc2ccc(C(F)(F)F)cc2NC(=O)CN2C(=O)NC3(CCCC3)C2=O)c1,7,0,7,1,0,13,nt
COc1ccc2cc(C(=O)C3CCCN(C(=O)/C=C/c4ccccn4)C3)ccc2c1 (stereo unspecified),53*,0,1,-5,-2,23,i
CCCCC1=CC2=CC(=O)C(C)(OC(=O)CC)C(=O)C2=CN1CCc1ccccn1 (stereo unspecified),38*,-1,-15,-2,1,9,i
CCCCn1c(N)c(N(CC(C)C)C(=O)CSc2nn(-c3ccc(F)cc3)c(=S)s2)c(=O)[nH]c1=O,8,0,6,5,4,nt,nt
COC(=O)c1ccc2c(c1)C(C)(C)C(/C=C/c1ccc(OC)c(OC)c1OC)=[N+]2C,nt,-1,8,6,2,-468,nt
CCOc1ccc(S(=O)(=O)Nc2ccccc2C(=O)NCc2ccco2)cc1,45*,0,6,-4,-4,-1,i
O=[N+]([O-])c1cccc(CSc2nc3ccccc3[nH]2)c1,-32,5,-6,1,-5,9,nt
C(=N\Nc1nc2ccccc2s1)/c1cccs1,15,0,4,-2,-1,42,nt
COc1cc2c(cc1NC(=O)/C=C/c1cc(OC)c(OC)c(OC)c1)oc1ccccc12,46*,-1,-2,-3,2,26,i
CCCCCCN1C[C@@H](n2cc(COC(=O)c3ccccc3)nn2)[C@H](O)C[C@@H]1c1ccccc1,6,-2,-3,-5,0,nt,nt
COc1cc(/C=C/c2nnc3c4ccccc4ncn23)cc(OC)c1OC,55*,0,0,-9,-1,-3,i
CC1CCc2c(sc(Nc3nc4c(F)cccc4s3)c2C(N)=O)C1 (stereo unspecified),nt,-1,nt,12,37*,31,nt
Cc1ccccc1-c1cc2nc(C)c(Cl)c(=O)n2[nH]1,50*,0,0,2,-4,-1,i
COc1ccc(-c2cc(C(=O)N(C)CCc3ccc(OC)c(OC)c3)c3ccccc3n2)cc1,46*,-1,-3,0,1,nt,i
CN1C=CC2=C(C#N)C(N)C(C#N)(C#N)C(c3ccccc3)C2C1 (stereo unspecified),43*,0,-51,-22,-26,12,i
O=C(COc1ccccc1)Nc1nnc(-c2ccc(Cl)s2)o1,37*,0,4,6,1,1,i
COc1ccc(C(C(=O)NCC2CCCO2)N(C(=O)c2snc(C(N)=O)c2N)c2ccccc2)cc1OC (stereo unspecified),50*,0,-1,0,2,nt,+
COC(=O)c1c[nH]c(=O)c2ccccc12,33,2,-1,4,-2,14,nt
CC(C)C[C@@H](CN1CCC[C@H]1CN1C(=O)C(=O)NC[C@@H]1Cc1ccccc1)N1C[C@H](Cc2ccccc2)N(CCc2ccccc2)C(=O)C1=O,3,0,nt,2,-2,nt,nt
O=C(NCCc1cccc(Cl)c1)c1ccc(Cl)c([N+](=O)[O-])c1,-27,2,-1,-4,-2,25,nt
CNS(=O)(=O)c1cccc(C(=O)OCC(=O)N(CCC#N)c2ccccc2)c1,-5,2,0,-9,-1,-1,nt
CC(CC1C(C#N)=C(N)SC(N)=C1C#N)c1ccccc1 (stereo unspecified),-117,-1,nt,58*,74,-1,nt
Cc1ccc(NC(=O)c2cc(-c3ccco3)nc3ccccc23)cc1S(=O)(=O)N1CCOCC1,-6,-1,14,37*,-24,-3,nt
CCCN(CCC)CCCNC(=O)c1cc2c(-c3ccc(OC)c(OC)c3)nn(C)c2s1,41*,-1,9,1,1,33,i
